Experimental data reported in ChEMBL document CHEMBL4390663, “Cationic biaryl 1,2,3-triazolyl peptidomimetic amphiphiles: synthesis, antibacterial evaluation and preliminary mechanism of action studies” (Eur J Med Chem, 2019).
Values after ≈ are worked out from the molar mass of the structure shown.

Tests used:
Staphylococcus aureus [1] = experiment: Antimicrobial activity against Staphylococcus aureus ATCC 43300 incubated for 18 hrs by CLSI method; format: functional; details: ATCC 43300, 18 h
Pseudomonas aeruginosa = experiment: Antimicrobial activity against Pseudomonas aeruginosa ATCC 27853 incubated for 18 hrs by CLSI method; format: functional; details: ATCC 27853, 18 h
In short: (§1)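 Screen run by CO-ADD: mid-log cultures in cation-adjusted MHB, 5 × 10^5 CFU/mL, compounds at up to 32 μg/mL in 1:2 serial dilutions (8 steps), final DMSO ≤0.5%, duplicate. 37 °C for 18 h without shaking; OD600 read against media-only and untreated-bacteria references. MIC = lowest concentration giving ≥80% inhibition; colistin standard.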

Staphylococcus aureus [2] = experiment: Antibacterial activity against methicillin-resistant Staphylococcus aureus NCTC 10442 incubated for 24 hrs by CLSI method; format: functional; details: NCTC 10442, 24 h
In short: (§2)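 Broth microdilution per CLSI aerobic guidance in Mueller Hinton broth, ambient air, 35 °C for 24 h. DMSO stocks were diluted in water, then serially diluted with double-strength broth inoculum added, for final 0.25–128 μg/mL. […] MIC was read visually as the lowest concentration inhibiting growth; the modal value of triplicates was recorded.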

[3] = Cytotoxicity against human HEK293 cells assessed as reduction in cell growth incubated for 20 hrs by resazurin dye-based fluorometric assay
In short: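 HEK293 cells, 5000 per well in DMEM + 10% FBS, exposed to compounds (top 32 μg/mL, 1:2 serial dilution ×8, ≤0.5% DMSO, duplicate) for 20 h at 37 °C, 5% CO2. Resazurin added (2.3 μg/mL final), 3 h further; fluorescence ex 560/em 590 nm. CC50 from sigmoidal dose-response fit against log concentration; tamoxifen standard.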

Clostridioides difficile [4] = experiment: Antibacterial activity against Clostridium difficile NSW132 RT027 incubated for 48 hrs by CLSI method; format: functional; details: NSW132 RT027, 48 h
In short: (§3)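 Broth microdilution per CLSI anaerobe method in pre-reduced (2-4 h) Brucella broth with haemin and vitamin K, 35 °C anaerobically for 48 h. Compounds from 5 mg/mL DMSO stocks, twofold dilutions in water mixed with double-strength broth; final 0.25–128 μg/mL. […] Triplicate; modal MIC read visually as lowest concentration inhibiting growth.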

[5] = Haemolytic activity in sheep erythrocytes at 5 ug/ml incubated for 2 hrs under shaking condition relative to control; format: ADME, cell-based, Ovis aries, Erythrocyte; details: read-out: Activity
In short: (§4)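 Compounds in PBS mixed with washed sheep erythrocytes (2% final) at 5 or 50 μg/mL, rocked 2 h at 37 °C, centrifuged; supernatant absorbance at 540 nm. PBS-only value subtracted, then expressed relative to water lysis (100%). Triplicate, means reported.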

Streptococcus pneumoniae [6] = experiment: Antibacterial activity against Streptococcus pneumoniae ATCC 49619 incubated for 24 hrs by CLSI method; format: functional; details: ATCC 49619, 24 h
In short: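 CLSI broth microdilution in MHB with 2.5% lysed horse blood, 5% CO2, 35 °C, 24 h. Compounds from 5 mg/mL DMSO stocks diluted in water plus double-strength broth; final 0.25–128 μg/mL. […] Triplicate; modal MIC read visually as lowest growth-inhibiting concentration.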

Escherichia coli = experiment: Antibacterial activity against Escherichia coli ATCC 25922 incubated for 18 hrs by CLSI method; format: functional; details: ATCC 25922, 18 h; in short: as §1
Enterococcus faecalis [7] = experiment: Antibacterial activity against Enterococcus faecalis ATCC 29212 incubated for 24 hrs by CLSI method; format: functional; details: ATCC 29212, 24 h
[8] = Haemolytic activity in sheep erythrocytes at 50 ug/ml incubated for 2 hrs under shaking condition relative to control; format: ADME, cell-based, Ovis aries, Erythrocyte; details: read-out: Activity; in short: as §4
Clostridioides difficile [9] = experiment: Antibacterial activity against Clostridium difficile ATCC 700057 incubated for 48 hrs by CLSI method; format: functional; details: ATCC 700057, 48 h; in short: as §3
Acinetobacter baumannii = experiment: Antimicrobial activity against Acinetobacter baumannii ATCC 19606 incubated for 18 hrs by CLSI method; format: functional; details: ATCC 19606 = CIP 70.34 = JCM 6841, 18 h; in short: as §1
Klebsiella pneumoniae = experiment: Antibacterial activity against Klebsiella pneumoniae 700603 incubated for 18 hrs by CLSI method; format: functional; details: Klebsiella pneumoniae, 700603, 18 h; in short: as §1
Staphylococcus aureus [10] = experiment: Antimicrobial activity against Staphylococcus aureus ATCC 29213 incubated for 24 hrs by CLSI method; format: functional; details: ATCC 29213, 24 h; in short: as §2
Streptococcus pneumoniae [11] = experiment: Antibacterial activity against MDR Streptococcus pneumoniae ATCC 700677 incubated for 18 hrs by CLSI method; format: functional; details: ATCC 700677, 18 h
Enterococcus faecalis [12] = experiment: Antimicrobial activity against vancomycin-resistant Enterococcus faecalis clinical isolate incubated for 18 hrs by CLSI method; format: functional
Staphylococcus aureus [13] = experiment: Antimicrobial activity against glycopeptide intermediate susceptible Staphylococcus aureus NRS17 incubated for 18 hrs by CLSI method; format: functional; details: NRS17, 18 h
Staphylococcus aureus [14] = experiment: Antimicrobial activity against glycopeptide intermediate susceptible/methicillin-resistant Staphylococcus aureus NRS1 incubated for 18 hrs by CLSI method; format: functional; details: NRS1, 18 h

SMILES | MIC (Staphylococcus aureus [1]) | MIC (Pseudomonas aeruginosa) | MIC (Staphylococcus aureus [2]) | CC50 at 20 h [3] | MIC (Clostridioides difficile [4]) | hemolysis at 2 h, 5 ug/ml [5] | MIC (Streptococcus pneumoniae [6]) | MIC (Escherichia coli) | MIC (Enterococcus faecalis [7]) | hemolysis at 2 h, 50 ug/ml [8] | MIC (Clostridioides difficile [9]) | MIC (Acinetobacter baumannii) | MIC (Klebsiella pneumoniae) | MIC (Staphylococcus aureus [10]) | MIC (Streptococcus pneumoniae [11]) | MIC (Enterococcus faecalis [12]) | MIC (Staphylococcus aureus [13]) | MIC (Staphylococcus aureus [14])
CC(C)CCOc1ccc2ccccc2c1-c1c(OCc2cn(C[C@@H](CCCCN)NC(=O)[C@@H](CCCNC(=N)N)n3cc(CC4CCCCC4)nn3)nn2)ccc2ccccc12.Cl.Cl | 2 µg/mL | 32 µg/mL | 4 µg/mL | > 32 µg/mL | 16 µg/mL | 1.6% | 4 µg/mL | 32 µg/mL | 4 µg/mL | 88.8% | 8 µg/mL | 16 µg/mL | > 32 µg/mL | 4 µg/mL | – | – | – | –
CC(C)CCOc1ccccc1-c1ccccc1OCc1cn(C[C@@H](CCCNC(=N)N)NC(=O)OCc2ccccc2)nn1.Cl | 8 µg/mL | > 32 µg/mL | 4 µg/mL | > 32 µg/mL | 32 µg/mL | 0.7% | 16 µg/mL | > 32 µg/mL | 8 µg/mL | 89.1% | 32 µg/mL | > 32 µg/mL | > 32 µg/mL | 4 µg/mL | – | – | – | –
CC(C)CCOc1ccc2ccccc2c1-c1c(OCc2cn(C[C@@H](CCCNC(=N)N)NC(=O)Cc3ccccc3)nn2)ccc2ccccc12.Cl | 4 µg/mL | > 32 µg/mL | 4 µg/mL | 16.5 µg/mL | 64 µg/mL | 1% | 8 µg/mL | > 32 µg/mL | 8 µg/mL | 87.4% | 64 µg/mL | > 32 µg/mL | > 32 µg/mL | 4 µg/mL | – | – | – | –
CC(C)CCOc1ccccc1-c1ccccc1OCc1cn(C[C@@H](CCCCN)NC(=O)[C@@H](CCCNC(=N)N)n2cc(C3CCCCC3)nn2)nn1.Cl.Cl | 4 µg/mL | 8 µg/mL | 4 µg/mL | 14.2 µg/mL | 8 µg/mL | 1.9% | 4 µg/mL | 8 µg/mL | 8 µg/mL | 22.9% | 4 µg/mL | 16 µg/mL | 16 µg/mL | 8 µg/mL | – | – | – | –
CC(C)CCOc1ccccc1-c1ccccc1OCc1cn(C[C@@H](CCCNC(=N)N)NC(=O)[C@@H](CCCCN)n2cc(CCc3ccccc3)nn2)nn1.Cl.Cl | 2 µg/mL | 8 µg/mL | 4 µg/mL | 17.4 µg/mL | 16 µg/mL | 1.7% | 4 µg/mL | 4 µg/mL | 8 µg/mL | 28.8% | 16 µg/mL | 16 µg/mL | 16 µg/mL | 4 µg/mL | – | – | – | –
CN[C@H](CC(C)C)C(=O)N[C@H]1C(=O)N[C@@H](CC(N)=O)C(=O)N[C@H]2C(=O)N[C@H]3C(=O)N[C@H](C(=O)N[C@H](C(=O)O)c4cc(O)cc(O)c4-c4cc3ccc4O)[C@H](O)c3ccc(c(Cl)c3)Oc3cc2cc(c3O[C@@H]2O[C@H](CO)[C@@H](O)[C@H](O)[C@H]2O[C@H]2C[C@](C)(N)[C@H](O)[C@H](C)O2)Oc2ccc(cc2Cl)[C@H]1O [VANCOMYCIN] | – | – | – | – | 0.5 µg/mL (≈ 0.345 µM) | – | 1 µg/mL (≈ 0.69 µM) | – | – | – | 0.5 µg/mL (≈ 0.345 µM) | – | – | – | 1 to 2 µg/mL (≈ 0.69 to 1.38 µM) | > 32 µg/mL | 8 µg/mL (≈ 5.52 µM) | 8 µg/mL (≈ 5.52 µM)
CC(C)CCOc1ccccc1-c1ccccc1OCc1cn(C[C@@H](CCCNC(=N)N)NC(=O)Cc2ccccc2)nn1.Cl | 16 µg/mL | > 32 µg/mL | 16 µg/mL | 29 µg/mL | 16 µg/mL | – | 16 µg/mL | > 32 µg/mL | 16 µg/mL | – | 64 µg/mL | > 32 µg/mL | > 32 µg/mL | 16 µg/mL | – | – | – | –
CC(C)CCOc1ccc2ccccc2c1-c1c(OCc2cn(C[C@@H](CCCCN)NC(=O)Cc3ccccc3)nn2)ccc2ccccc12.Cl | 8 µg/mL | > 32 µg/mL | 8 µg/mL | 8.6 µg/mL | 32 µg/mL | – | 32 µg/mL | > 32 µg/mL | 8 µg/mL | – | 16 µg/mL | > 32 µg/mL | > 32 µg/mL | 8 µg/mL | – | – | – | –
CC(C)CCOc1ccccc1-c1ccccc1OCc1cn(C[C@@H](CCCCN)NC(=O)[C@@H](CCCNC(=N)N)NC(=O)Cc2ccccc2)nn1.Cl.Cl | 4 µg/mL | 32 µg/mL | 8 µg/mL | 32 µg/mL | 16 µg/mL | 0.6% | 8 µg/mL | 16 µg/mL | 8 µg/mL | 17.5% | 16 µg/mL | 32 µg/mL | 32 µg/mL | 8 µg/mL | – | – | – | –
CC(C)CCOc1ccccc1-c1ccccc1OCc1cn(C[C@@H](CCCNC(=N)N)NC(=O)[C@@H](CCCCN)n2cc(C3CCCCC3)nn2)nn1.Cl.Cl | 4 µg/mL | 8 µg/mL | 4 µg/mL | 15.3 µg/mL | 32 µg/mL | – | 4 µg/mL | 8 µg/mL | 8 µg/mL | – | 32 µg/mL | 8 µg/mL | 32 µg/mL | 4 µg/mL | – | – | – | –
CC(C)CCOc1ccccc1-c1ccccc1OCc1cn(C[C@@H](CCCNC(=N)N)NC(=O)[C@@H](CCCCN)n2cc(Cc3ccccc3)nn2)nn1.Cl.Cl | 4 µg/mL | 16 µg/mL | 4 µg/mL | 17.8 µg/mL | 64 µg/mL | – | 4 µg/mL | 8 µg/mL | 8 µg/mL | – | 64 µg/mL | 16 µg/mL | 32 µg/mL | 4 µg/mL | – | – | – | –
CC(C)CCOc1ccccc1-c1ccccc1OCc1cn(C[C@@H](CCCCN)NC(=O)OCc2ccccc2)nn1.Cl | 16 µg/mL | 32 µg/mL | 16 µg/mL | 4.7 µg/mL | 32 µg/mL | – | 32 µg/mL | 32 µg/mL | 16 µg/mL | – | 8 µg/mL | 32 µg/mL | > 32 µg/mL | 16 µg/mL | – | – | – | –
CC(C)CCOc1ccc2ccccc2c1-c1c(OCc2cn(C[C@@H](CCCCN)NC(=O)[C@@H](CCCNC(=N)N)NC(=O)Cc3ccccc3)nn2)ccc2ccccc12.Cl.Cl | 2 µg/mL | 16 µg/mL | 4 µg/mL | 12.1 µg/mL | 16 µg/mL | – | 4 µg/mL | 8 µg/mL | 4 µg/mL | – | 8 µg/mL | 32 µg/mL | 32 µg/mL | 2 µg/mL | – | – | – | –
CC(C)CCOc1ccccc1-c1ccccc1OCc1cn(C[C@@H](CCCCN)NC(=O)[C@@H](CCCNC(=N)N)NC(=O)OCC2c3ccccc3-c3ccccc32)nn1.Cl.Cl | 4 µg/mL | > 32 µg/mL | 4 µg/mL | > 32 µg/mL | 32 µg/mL | – | 4 µg/mL | > 32 µg/mL | 4 µg/mL | – | 32 µg/mL | > 32 µg/mL | > 32 µg/mL | 4 µg/mL | – | – | – | –
